KCNK3 inh – human KCNK3 channel inhibition, primary screen; O14649; CHO-KCNK3 thallium flux, FluxOR fluorescence; hits give low values; B-score at 10 µM; 0.84% of 340,000 active; AID 602410;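 active = B-score under library mean minus 4 SD, starting fluorescence ratio at most library mean plus 5 SD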;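 also: more negative B-score means stronger inhibition of thallium flux through KCNK3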
Target sequence (O14649 whole entry, looked up): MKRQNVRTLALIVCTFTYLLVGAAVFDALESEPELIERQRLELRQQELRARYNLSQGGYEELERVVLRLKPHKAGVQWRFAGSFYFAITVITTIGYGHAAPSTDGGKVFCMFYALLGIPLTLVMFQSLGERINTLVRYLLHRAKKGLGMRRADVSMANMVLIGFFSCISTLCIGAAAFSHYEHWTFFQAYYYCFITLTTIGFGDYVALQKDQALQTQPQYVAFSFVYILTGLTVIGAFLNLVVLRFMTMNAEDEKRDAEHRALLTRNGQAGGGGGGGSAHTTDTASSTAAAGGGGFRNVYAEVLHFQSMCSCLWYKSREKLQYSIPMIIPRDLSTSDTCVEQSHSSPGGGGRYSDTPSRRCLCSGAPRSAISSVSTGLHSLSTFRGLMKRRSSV
KCNQ1 block – human KCNQ1 channel inhibition | P51787 | CHO-K1 KCNQ1, FluxOR thallium flux fluorescence; hits give high values | B-score at 10 µM | 1.3% of 310,000 active;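 active = compounds whose thallium flux B-score, printed positive for inhibition, exceeds three library SD while starting fluorescence stays within three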;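 also: channel opened by potassium depolarization with thallium stimulus after 20 min compound exposure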
KCNK9 block – human KCNK9 channel inhibition; HEK293 KCNK9, FluxOR thallium flux fluorescence; hits give low values; B-score at 10 µM; 1.2% of 310,000 active; AID 488922;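 active = ratio B-score over 3 SD below the library mean, with starting fluorescence within 5 SD of its mean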;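 also: negative B-score means less thallium flux so channel inhibition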
KCNQ1 pot – potentiates or activates the human KCNQ1 potassium channel; CHO-K1 KCNQ1, thallium flux FluxOR fluorescence; hits give high values; B-score at 10 µM; 0.35% of 310,000 active; AID 2648;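 active = fluorescence ratio B-score, a plate-corrected score, at least three library SD, with initial intensity B-score within 5 SD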
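System: Stable KCNQ1 CHO-K1 line | Incubation: 90 min dye loading and 20 min compound exposure, both at room temperature | Measure: Ratio B score | Medium: Assay buffer for compound exposure, DMSO matched across wells | Compound dosing: Single-concentration screen | Probe or stimulus: K+/Tl+ depolarizing stimulus | Measured by: Kinetic FluxOR fluorescence, 10 s baseline plus 110 s post-stimulus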
hERG protect – shields human hERG channel from block by proarrhythmic agents; CHO-hERG, FluxOR thallium flux, dofetilide IC70 present; activation (rescue from dofetilide block), less the hit threshold, % at 10 µM; 0.51% of 310,000 active;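 active = activation above the mean of controls blocked by dofetilide plus 5 SD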;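 also: thallium influx through hERG after potassium depolarization seen as dye fluorescence rise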
Kir21 inh – blocks the mouse Kir2.1 inward-rectifier potassium channel; P35561; HEK293-Kir2.1, FluxOR thallium flux fluorescence; hits give low values; B-score at 10 µM; 0.85% of 310,000 active; AID 1672;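 active = fluorescence ratio B-score at or below minus 3 SD of library scores, with starting-brightness B-score within 2 SD, cut at about -4.2 in these data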;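 also: channel flux triggered by added potassium and thallium sulfate stimulus; B-score of peak minus minimum fluorescence over baseline after thallium stimulus; more negative B-score means stronger Kir2.1 block with less thallium influx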
KCNK3 inh conf – human KCNK3 channel inhibition, confirmation assay; CHO-KCNK3 thallium flux, FluxOR fluorescence; 0% buffer, 100% carvedilol maximal block; 99% of 2,400 active; ratio percent of control, % at 10 µM; shares compounds with KCNK3 inh;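 active = ratio percent of control, averaged over triplicates, above buffer control mean plus 5 SD, cut at about 64% in these data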;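 also: ratio is the fluorescence rise from min to max over baseline after thallium stimulus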
KCNK3 noninduced – counter-screen for KCNK3 inhibitors: effect in non-induced cells. shares compounds with KCNK3 inh. thallium flux ratio (lower = more inhibition) at 10 µM. AID 651747. non-induced KCNK3 parental cells, FluxOR thallium flux; hits give low values. 40% of 2,400 active;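 active = thallium flux ratio, averaged over three wells, more than 5 SD below the buffer control mean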;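 also: host cells are CHO cells without KCNK3 induction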
Numbers stand for hits; i = inactive; nt = not tested or not shown. Only some compounds are listed: those with a hit (about 3.8% of all), similar ones and a draw of the others.

SMILES	KCNK3 inh	KCNQ1 block	KCNK9 block	KCNQ1 pot	hERG protect	Kir21 inh	KCNK3 inh conf	KCNK3 noninduced
CCOC(=O)C1=C(C)NC2=C(C(=O)c3ccccc32)C1c1cccc2ccccc12 (stereo not drawn)	-11	i	i	i	i	i	113	0.15
CN(CC(=O)Nc1ccc(Cl)cc1)C1=NS(=O)(=O)c2ccccc21	i	nt	nt	nt	nt	nt	nt	nt
CC1CCCN(S(=O)(=O)c2ccc(NC(=O)[C@@H]3CCCN3C(=O)c3cccs3)cc2)C1 (stereo partly drawn)	i	nt	nt	nt	nt	nt	nt	nt
COCCN(C(=O)COC(=O)/C=C/c1ccc2ccccc2n1)c1c(N)n(Cc2ccccc2)c(=O)[nH]c1=O	-12	i	i	i	i	i	55	i
Nc1ccc(/C=C/C(=O)c2cccs2)cc1	-9.3	i	i	i	i	i	123	0.093
COCCN(CCOC)c1nc(-c2ccc(Cl)cc2)nc2ccccc12	-9.23	i	-7.55	i	i	i	128.0	i
COc1ccc(Cl)cc1C(=O)NNC(=O)c1nn(C)c(=O)c2ccccc12	i	nt	nt	nt	nt	nt	nt	nt
N#C/C(=C\c1cc(Cl)ccc1O)C(=O)NC1CCCCC1	i	i	i	i	i	i	nt	nt
CCN1C(=O)C(CC(=O)Nc2ccc(OC)cc2)N(CCc2ccc(F)cc2)C1=S (stereo not drawn)	-9.01	i	i	i	i	i	116.3	i
Cc1cc(C)c(C#N)c(SCC(=O)CC(=O)OC(C)C)n1	i	i	i	i	i	i	nt	nt
Cc1cc(CN2CCOCC2)c(O)c(C2(C)CCCCC2)c1	-9.7	i	i	i	i	i	108	i
COC(=O)NCc1ccc2c(c1)OCO2	i	i	i	i	i	i	nt	nt
COC(=O)c1cc(NC(=O)c2cc(-c3ccccc3Cl)oc2C(F)(F)F)ccc1N1CCOCC1	-11	8	i	i	i	i	84	0.12
c1ccc2c(-c3cncc4ccccc34)cncc2c1	i	i	i	i	i	i	nt	nt
CN(C)c1ccc(S(=O)(=O)N(C)C)cc1NC(=O)Cc1cccc2ccccc12	i	i	i	i	i	i	nt	nt
O=[N+]([O-])c1ccccc1/C=N\N1CCN(Cc2ccccc2Cl)CC1	-8.95	i	i	i	i	i	99.3	i
O=C(O)C1CCC(N2C(=O)c3c(Cl)c(Cl)c(Cl)c(Cl)c3C2=O)CC1 (stereo not drawn)	nt	i	i	i	i	i	nt	nt
Cc1ccc(Cl)cc1N1CCN(Cc2nnnn2Cc2ccco2)CC1	i	i	i	i	i	i	nt	nt
CCCn1c(=O)c(C(=O)Nc2ccccc2C(=O)OC)c(O)c2ccccc21	-9.62	i	i	i	i	i	97.7	i
CCN1CCN(C(=O)c2cc3nc(-c4ccccc4)cc(C(F)(F)F)n3n2)CC1	-8.7	i	i	i	i	i	i	i
CCc1nnc(SCC(=O)NC2CCCC2)nc1CC	i	i	i	i	i	i	nt	nt
CSCC(C)N1CCC(CCC(=O)NC2CC2)CC1 (stereo not drawn)	i	i	i	i	i	i	nt	nt
CC(C)CNC(=O)c1cc2nc3c(c(C(F)(F)F)n2n1)CCc1ccccc1-3	-16.8	i	i	i	i	i	56.3	i
CC(C(=O)N1c2ccccc2CCc2ccccc21)n1nnc(-c2ccc(N(C)C)cc2)n1 (stereo not drawn)	i	i	i	i	i	i	nt	nt
Cc1ccc(S(=O)(=O)NCCC(=O)N2CCC(Cc3ccccc3)CC2)cc1	i	i	i	i	i	i	nt	nt
CCOC(=O)c1ccccc1NC(=O)c1ccc2c(SCC(=O)O)c3c(nc2c1)CCCC3	-9.7	i	i	i	i	i	123	i
CCN(CC)c1nc(-c2ccccc2)nc2ccccc12	-9.51	i	i	i	i	i	129.0	i

Compound activity from PubChem.
